The source made the active and inactive calls. The calls are words filed in the database; no cut-off is given here.
Experiments:
Mus musculus [1] = test: Number of animals protected or toxic compared to number tested rotarod test in Phase-I by intraperitoneal administration in mice; 4/4; assay type: functional
Method in brief: (§1)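 Mice dosed ip and tested 30 min later. Phase I screen is qualitative: maximal electroshock and subcutaneous metrazol (scMet) seizure tests, plus a rotorod test for neurotoxicity. Reported as the best active dose in mg/kg, with animals protected (or toxic) over the number tested. Run by the NINDS Antiepileptic Drug Development Program.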

Mus musculus [2] = test: Number of animals protected or toxic compared to number tested maximal electric shock (MES) method in Phase-I by intraperitoneal administration in mice; 1/1; assay type: functional; method in brief: as §1
Mus musculus [3] = test: Time taken for measure Anticonvulsant activity in Phase -II by intraperitoneal administration in mice; assay type: functional
Mus musculus [4] = test: Anticonvulsant activity was measured as inhibition of convulsions by subcutaneous administration in mice; assay type: functional; method in brief: as §1
Mus musculus [5] = test: Anticonvulsant activity was measured as inhibition of convulsions by maximal electric shock (MES) method in Phase-I by intraperitoneal administration in mice; assay type: functional; method in brief: as §1
Mus musculus [6] = test: Anticonvulsant activity was measured by maximal electric shock (MES) method in Phase -II by intraperitoneal administration in mice; assay type: functional; conditions: ip
Method in brief: (§2)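 Phase II quantification in mice dosed ip: ED50 against maximal electroshock seizures and rotorod neurotoxic TD50, both in mg/kg. The 95% confidence intervals are given in brackets. Run by the NINDS Antiepileptic Drug Development Program.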

Mus musculus [7] = test: Number of animals protected or toxic compared to number tested in subcutaneous administration in mice; 4/4; assay type: functional; method in brief: as §1
[8] = biological target: Sodium channel alpha subunits; brain (Types I, II, III) (Rattus norvegicus, UniProt P04775+P04774+P08104); test: Inhibition of binding to sodium channel of rat cerebral cortex; assay type: tissue-based
Method in brief: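 Rat cerebral cortex synaptosomes (~1 mg protein) incubated 40 min at 25 °C with 10 nM [3H]BTX-B, 50 μg/mL scorpion venom and test compound at seven concentrations. Filtration, ice-cold buffer washes, scintillation counting. Nonspecific binding defined with 300 μM veratridine. Triplicate runs with 40 μM DPH control tube. IC50 by Probit analysis, excluding doses giving <10% or >90% inhibition.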

[9] = Partition coefficient (logP); assay type: physicochemical; conditions: octanol/water
Method in brief: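 Calculated rather than measured: the parent-structure log P value is summed with π contributions for the substituents. Both sets of constants come from published tables.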

Mus musculus [10] = test: Anticonvulsant activity was measured as inhibition of convulsions by rotarod test in Phase-I by intraperitoneal administration in mice; assay type: functional; method in brief: as §1
Mus musculus [11] = test: Anticonvulsant activity was measured by rotarod test in Phase -II by intraperitoneal administration in mice; assay type: functional; conditions: ip; method in brief: as §2
Mus musculus [12] = test: Number of animals protected or toxic compared to number tested in subcutaneous administration in mice; 1/1; assay type: functional; method in brief: as §1
Mus musculus [13] = test: Number of animals protected or toxic compared to number tested rotarod test in Phase-I by intraperitoneal administration in mice; 1/4; assay type: functional; method in brief: as §1
Mus musculus [14] = test: Number of animals protected or toxic compared to number tested in subcutaneous administration in mice; 3/4; assay type: functional, organism-based; method in brief: as §1
Mus musculus [15] = test: Number of animals protected or toxic compared to number tested maximal electric shock (MES) method in Phase-I by intraperitoneal administration in mice; 3/3; assay type: functional; method in brief: as §1
Mus musculus [16] = test: Number of animals protected or toxic compared to number tested rotarod test in Phase-I by intraperitoneal administration in mice; 8/8; assay type: functional, organism-based; method in brief: as §1
Mus musculus [17] = test: Number of animals protected or toxic compared to number tested maximal electric shock (MES) method in Phase-I by intraperitoneal administration in mice; 1/3; assay type: functional; method in brief: as §1

CCCC1(c2ccccc2)NC(=O)NC1=O (stereo not drawn)
Activity (Mus musculus [1]): 4 | Activity (Mus musculus [2]): 1 | Time (Mus musculus [3]): 1 h | Activity (Mus musculus [4]): 100 mg/kg | Activity (Mus musculus [5]): 30 mg/kg | ED50 (Mus musculus [6]): 25 mg/kg | Activity (Mus musculus [7]): 4 | IC50 [8]: 162 µM | logP [9]: 1.96 | Activity (Mus musculus [10]): 100 mg/kg | TD50 (Mus musculus [11]): 85 mg/kg

CCC1(c2ccccc2)OC(=O)N(C)C1=O (stereo not drawn)
Activity (Mus musculus [2]): 1 | Time (Mus musculus [3]): 0.5 h | Activity (Mus musculus [12]): 1 | Activity (Mus musculus [4]): 30 mg/kg | Activity (Mus musculus [5]): 300 mg/kg | logP [9]: 2.65 | Activity (Mus musculus [10]): 300 mg/kg | TD50 (Mus musculus [11]): 504 mg/kg | Activity (Mus musculus [13]): 1

CCCCC1(c2ccccc2)NC(=O)N(C)C1=O (stereo not drawn)
IC50 [8]: 285 µM | logP [9]: 3.01

O=C1NC2(c3ccccc3)CCCCN1C2=O (stereo not drawn)
Activity (Mus musculus [1]): Active | Activity (Mus musculus [4]): 100 mg/kg | Activity (Mus musculus [14]): Weak activity | Activity (Mus musculus [5]): 100 mg/kg | Activity (Mus musculus [15]): 3 | IC50 [8]: 700 µM | logP [9]: 2.01 | Activity (Mus musculus [10]): 300 mg/kg

O=C1NC(=O)C(c2ccccc2)(c2ccccc2)N1 [PHENYTOIN]
Time (Mus musculus [3]): 2 h | ED50 (Mus musculus [6]): 10 mg/kg | logP [9]: 2.46

O=C1OC2(c3ccccc3)CCCCCN1C2=O (stereo not drawn)
Time (Mus musculus [3]): 0.25 h | Activity (Mus musculus [12]): Active | Activity (Mus musculus [4]): 100 mg/kg | Activity (Mus musculus [5]): 100 mg/kg | ED50 (Mus musculus [6]): 66 mg/kg | Activity (Mus musculus [15]): 3 | Activity (Mus musculus [16]): Active | IC50 [8]: 160 µM | logP [9]: 3.05 | Activity (Mus musculus [10]): 100 mg/kg | TD50 (Mus musculus [11]): 147 mg/kg

NC(=O)C1(c2ccccc2)CCCCCNC1=O (stereo not drawn)
Activity (Mus musculus [1]): 4 | Activity (Mus musculus [4]): 300 mg/kg | Activity (Mus musculus [5]): 100 mg/kg | Activity (Mus musculus [7]): 4 | Activity (Mus musculus [17]): 1 | Activity (Mus musculus [10]): 300 mg/kg

O=C1NC2(c3ccccc3)CCCCCN1C2=O (stereo not drawn)
Activity (Mus musculus [1]): 4 | Time (Mus musculus [3]): 0.25 h | Activity (Mus musculus [4]): >300 mg/kg | Activity (Mus musculus [5]): 100 mg/kg | ED50 (Mus musculus [6]): 86 mg/kg | Activity (Mus musculus [15]): 3 | IC50 [8]: 427 µM | logP [9]: 2.51 | Activity (Mus musculus [10]): 300 mg/kg | TD50 (Mus musculus [11]): 124 mg/kg

CCCCC1(c2ccccc2)NC(=O)NC1=O (stereo not drawn)
IC50 [8]: 103 µM | logP [9]: 2.46

CCCCCC1(c2ccccc2)NC(=O)NC1=O (stereo not drawn)
IC50 [8]: 39 µM | logP [9]: 2.96

CN1C(=O)OC(C)(C)C1=O [TRIMETHADIONE]
Time (Mus musculus [3]): 1 h | IC50 [8]: > 1000 µM | logP [9]: -0.37 | TD50 (Mus musculus [11]): 810 mg/kg

O=C1O[C@@]2(c3ccccc3)CCCCN1C2=O
Activity (Mus musculus [12]): 1 | Activity (Mus musculus [4]): 300 mg/kg | Activity (Mus musculus [5]): >300 mg/kg | logP [9]: 2.65 | Activity (Mus musculus [10]): >300 mg/kg

Source: ChEMBL document CHEMBL1127730, “Bicyclic hydantoins with a bridgehead nitrogen. Comparison of anticonvulsant activities with binding to the neuronal voltage-dependent sodium channel” (J Med Chem, 1994)
